Measurements published in ChEMBL document CHEMBL3822384, “2-(3-Methoxyphenyl)quinazoline Derivatives: A New Class of Direct Constitutive Androstane Receptor (CAR) Agonists” (J Med Chem, 2016).

Assays:
Format in all cases: cell-based
AHR = biological target: T1, AHR (Homo sapiens, UniProt P35869); assay: (§1) Agonist activity at AHR expressed in human HepG2 cells after 24 hrs by pXRE-luciferase reporter gene assay; conditions: human, HepG2 cells expressing AHR; read-out: Imax
T1 sequence (P35869 whole entry): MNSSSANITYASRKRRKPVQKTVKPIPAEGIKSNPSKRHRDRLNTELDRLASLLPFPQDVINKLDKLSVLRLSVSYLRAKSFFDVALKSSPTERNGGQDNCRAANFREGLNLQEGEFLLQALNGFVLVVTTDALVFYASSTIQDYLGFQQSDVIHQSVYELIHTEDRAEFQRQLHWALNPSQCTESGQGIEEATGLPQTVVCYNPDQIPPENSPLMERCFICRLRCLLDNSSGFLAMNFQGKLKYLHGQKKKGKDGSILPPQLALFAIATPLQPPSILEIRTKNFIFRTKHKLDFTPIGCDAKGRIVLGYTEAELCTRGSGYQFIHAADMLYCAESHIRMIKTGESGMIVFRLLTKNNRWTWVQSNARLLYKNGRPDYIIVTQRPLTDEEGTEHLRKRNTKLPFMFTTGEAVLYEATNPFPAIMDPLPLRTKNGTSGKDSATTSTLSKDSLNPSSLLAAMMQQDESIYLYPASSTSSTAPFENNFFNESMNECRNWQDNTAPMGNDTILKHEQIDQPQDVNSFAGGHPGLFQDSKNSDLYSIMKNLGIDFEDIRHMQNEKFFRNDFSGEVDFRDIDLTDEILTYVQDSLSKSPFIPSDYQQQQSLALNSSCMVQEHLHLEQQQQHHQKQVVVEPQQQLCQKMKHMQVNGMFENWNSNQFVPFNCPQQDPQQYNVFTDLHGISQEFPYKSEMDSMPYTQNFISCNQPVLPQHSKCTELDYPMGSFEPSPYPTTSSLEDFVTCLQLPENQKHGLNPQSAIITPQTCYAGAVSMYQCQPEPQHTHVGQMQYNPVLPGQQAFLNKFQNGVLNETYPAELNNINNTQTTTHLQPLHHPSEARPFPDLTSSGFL

[1] = biological target: T2, Aryl hydrocarbon receptor (Homo sapiens, UniProt P35869); assay: as §1
T2 sequence (P35869 whole entry): T1 sequence (P35869 whole entry)

[2] = biological target: T3, Nuclear receptor subfamily 1 group I member 3 (Homo sapiens, UniProt Q14994); assay: Agonist activity at CAR expressed in human HepG2 cells at 1 to 20 uM after 48 hrs by p(ER6)3-luciferase reporter gene assay; conditions: hepg2, 48 h
T3 sequence (Q14994 whole entry): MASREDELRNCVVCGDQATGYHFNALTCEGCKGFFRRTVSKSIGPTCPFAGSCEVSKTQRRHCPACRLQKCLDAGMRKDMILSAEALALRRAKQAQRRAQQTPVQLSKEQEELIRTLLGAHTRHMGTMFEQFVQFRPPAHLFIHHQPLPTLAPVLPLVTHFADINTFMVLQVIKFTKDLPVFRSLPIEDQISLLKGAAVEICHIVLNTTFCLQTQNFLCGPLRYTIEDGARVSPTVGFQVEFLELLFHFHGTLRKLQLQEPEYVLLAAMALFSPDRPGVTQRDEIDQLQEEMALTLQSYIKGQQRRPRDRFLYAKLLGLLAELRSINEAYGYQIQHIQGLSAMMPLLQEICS
How it was run: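 HepG2 cells transiently co-transfected with p(ER6)3-luc reporter, wild-type CAR expression vector and pRL-TK normalization plasmid; after 24 h stabilization, treated with compounds or vehicle (DMSO 0.1%, v/v) for 48 h. Firefly and Renilla luciferase read; fold change versus vehicle (set to 1), means ± SD of triplicates from a representative experiment.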

HepG2 = assay: Cytotoxicity against human HepG2 cells assessed as cell viability after 24 hrs by MTS assay; conditions: hepg2, 24 h
[3] = biological target: T3, Nuclear receptor subfamily 1 group I member 3; assay: Agonist activity at human CAR expressed in human HepG2 cells assessed as upregulation of CYP2B6 mRNA expression at 1 uM after 24 hrs by qRT-PCR method; conditions: hepg2, 24 h

Row | Activity [2] | Activity [3] | Structure (SMILES) | Emax at 24 h (AHR) | EC50 [1] | Activity (HepG2)
1 | – | – | Clc1cc2c(cc1Cl)Oc1cc(Cl)c(Cl)cc1O2 [2,3,7,8-TETRACHLORODIBENZO-P-DIOXIN] | 59% | – | –
2 | – | – | Cc1ccc2cc3c(ccc4ccccc43)c3c2c1CC3 [3-METHYLCHOLANTHRENE] | 119% | 490 nM | –
3 | Active | Active | Clc1ccc(-c2nc3sccn3c2/C=N/OCc2ccc(Cl)c(Cl)c2)cc1 | – | – | Non-toxic
4 | Active | – | COc1cccc(-c2nc(O)c3ccccc3n2)c1 | – | – | –
